# B1: Leukotriene A-4 hydrolase (Homo sapiens), P09960 (protein)
# chain: MPEIVDTCSLASPASVCRTKHLHLRCSVDFTRRTLTGTAALTVQSQEDNLRSLVLDTKDLTIEKVVINGQEVKYALGERQSYKGSPMEISLPIALSKNQEIVIEISFETSPKSSALQWLTPEQTSGKEHPYLFSQCQAIHCRAILPCQDTPSVKLTYTAEVSVPKELVALMSAIRDGETPDPEDPSRKIYKFIQKVPIPCYLIALVVGALESRQIGPRTLVWSEKEQVEKSAYEFSETESMLKIAEDLGGPYVWGQYDLLVLPPSFPYGGMENPCLTFVTPTLLAGDKSLSNVIAHEISHSWTGNLVTNKTWDHFWLNEGHTVYLERHICGRLFGEKFRHFNALGGWGELQNSVKTFGETHPFTKLVVDLTDIDPDVAYSSVPYEKGFALLFYLEQLLGGPEIFLGFLKAYVEKFSYKSITTDDWKDFLYSYFKDKVDVLNQVDWNAWLYSPGLPPIKPNYDMTLTNACIALSQRWITAKEDDLNSFNATDLKDLSSHQLNEFLAQTLQRAPLPLGHIKRMQEVYNFNAINNSEIRFRWLRLCIQSKWEDAIPLALKMATEQGRMKFTRPLFKDLAAFDKSHDQAVRTYQEHKASMHPVTAMLVGKDLKVD
# Columns and labels:
# [1] = target: T1, Leukotriene A-4 hydrolase (Homo sapiens, UniProt P09960); assay: Inhibition of amidase activity of LTA4 hydrolase purified from human leukocytes
# T1 sequence (P09960 whole entry): B1 chain
# [2] = target: T2, Leukotriene A-4 hydrolase (Homo sapiens) (UniProt P09960); assay: Kinetic parameter kcat against LTA4 hydrolase purified from human leukocytes
# T2 sequence (whole entry): B1 chain
# Method in brief: (§1)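 Amino acid amides tested as substrates in 50 mM Tris-Cl, pH 7.6, with 0.1 M NaCl. p-Nitroaniline release read at 410 nm using ε 8850 M⁻¹ cm⁻¹.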
# [3] = Ratio kcat /Km ([…]/M 1/s); set-up: scale not given here
# Cytosol aminopeptidase = Cytosol aminopeptidase (Homo sapiens, UniProt P28838); assay: Inhibitory concentration against cytosolic leucine aminopeptidase
# [4] = target: T1, Leukotriene A-4 hydrolase; assay: Ability at 1 mM to inhibit amidase activity of LTA4 hydrolase (1.4 ug) purified from human leukocytes; NI=No inhibition
# Method in brief: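 Human leukocyte enzyme (1.4 μg) in 0.05 M Tris-HCl, pH 8.0, with 1.5 mM L-alanyl p-nitroanilide as substrate. Inhibitor tested at 1 mM; thiol compounds assayed with 5 mM DTT. p-Nitroaniline release followed spectrophotometrically at 405 nm.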
# [5] = substrate: NCCCC[C@H](N)C(=O)Nc1ccc([N+](=O)[O-])cc1; assay: (§2) Kinetic parameter Vmax against LTA4 hydrolase purified from human leukocytes was determined; method in brief: as §1
# [6] = substrate: NC(N)=NCCC[C@H](N)C(=O)Nc1ccc([N+](=O)[O-])cc1; assay: as §2; method in brief: as §1
# [7] = substrate: C[C@H](N)C(=O)Nc1ccc([N+](=O)[O-])cc1; assay: as §2; method in brief: as §1
# [8] = substrate: C[C@@H](N)C(=O)Nc1ccc([N+](=O)[O-])cc1; assay: as §2; method in brief: as §1
# [9] = substrate: NCCCC[C@H](N)C(=O)Nc1ccc([N+](=O)[O-])cc1; assay: (§3) Kinetic parameter (Km) for hydrolysis of LTA4 hydrolase purified from human leukocytes; method in brief: as §1
# [10] = substrate: NC(N)=NCCC[C@H](N)C(=O)Nc1ccc([N+](=O)[O-])cc1; assay: as §3; method in brief: as §1
# [11] = substrate: C[C@H](N)C(=O)Nc1ccc([N+](=O)[O-])cc1; assay: as §3; method in brief: as §1
# Chain of Cytosol aminopeptidase (P28838 whole entry): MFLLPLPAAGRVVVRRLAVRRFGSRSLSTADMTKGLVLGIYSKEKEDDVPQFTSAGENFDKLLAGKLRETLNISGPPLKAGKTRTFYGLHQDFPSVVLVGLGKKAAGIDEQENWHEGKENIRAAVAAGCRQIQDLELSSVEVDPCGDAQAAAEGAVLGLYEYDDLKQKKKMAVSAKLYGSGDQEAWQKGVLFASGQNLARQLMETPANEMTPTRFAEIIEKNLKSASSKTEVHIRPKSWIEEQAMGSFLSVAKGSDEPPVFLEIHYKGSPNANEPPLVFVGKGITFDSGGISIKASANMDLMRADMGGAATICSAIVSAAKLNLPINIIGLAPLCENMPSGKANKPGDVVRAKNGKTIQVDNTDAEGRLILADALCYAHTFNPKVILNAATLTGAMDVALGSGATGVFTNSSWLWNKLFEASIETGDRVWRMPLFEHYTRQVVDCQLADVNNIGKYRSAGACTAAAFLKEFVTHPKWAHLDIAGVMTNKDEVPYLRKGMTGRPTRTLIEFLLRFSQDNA
molecule,measurement,setting,value
N[C@@H](Cc1ccccc1)[C@H](O)C(=O)NCc1ccccc1,IC50,[1],> 100 µM
C[C@H](N)C(=O)Nc1ccc([N+](=O)[O-])cc1,k cat,[2],0.6 s⁻¹
same,Ratio,[3],0.0012
NC(Cc1ccccc1)P(=O)(O)NCC(=O)O (stereo not given),IC50,[1],> 100 µM
NC(N)=NCCC[C@H](N)C(=O)Nc1ccc([N+](=O)[O-])cc1,k cat,[2],0.15 s⁻¹
same,Ratio,[3],0.00075
N[C@H](CS)Cc1ccc(OCc2ccccc2)cc1,IC50,Cytosol aminopeptidase,> 50 µM
NCCCC[C@H](N)C(=O)Nc1ccc([N+](=O)[O-])cc1,k cat,[2],0.035 s⁻¹
same,Ratio,[3],0.00035
CC(C)C[C@H](/N=C(\S)[C@@H](O)[C@H](N)Cc1ccccc1)C(=O)O,IC50,[1],> 100 µM
CC(C)C[C@H](/N=C(\S)[C@H](O)[C@@H](N)Cc1ccccc1)C(=O)O,IC50,[1],> 100 µM
N[C@@H](Cc1ccccc1)[C@H](O)C(=O)OCc1ccccc1,IC50,[1],20 µM
CC(C)C[C@H](NC(=O)C(S)C(N)Cc1ccccc1)C(=O)O (stereo not given in full),IC50,[1],> 250 µM
COC(=O)C(=O)[C@@H](N)Cc1ccc(OCc2ccccc2)cc1,IC50,Cytosol aminopeptidase,50 µM
N[C@@H](Cc1ccc(OCc2ccccc2)cc1)C(=O)C(=O)OCc1ccccc1,IC50,Cytosol aminopeptidase,> 100 µM
CC(C)C[C@H](N)C(=O)Nc1ccc([N+](=O)[O-])cc1,k cat,[2],0.15 s⁻¹
same,Ratio,[3],0.0005
CCCCC/C=C\C\C=C/C=C/C=C/[C@@H]1O[C@H]1CCCC(=O)O,k cat,[2],0.68 s⁻¹
same,Ratio,[3],0.09
COC(=O)C(S)C(N)Cc1ccccc1 (stereo not given),IC50,[1],250 µM
N[C@@H](Cc1ccc(OCc2ccccc2)cc1)[C@H](O)C(=O)OCc1ccccc1,IC50,Cytosol aminopeptidase,80 µM
CCOC(=O)CC(F)(F)C(=O)c1[nH]cnc1C,IC50,[1],> 1000 µM
O=C(Nc1ccc([N+](=O)[O-])cc1)[C@@H]1CCCN1,k cat,[2],0.15 s⁻¹
same,Ratio,[3],0.0015
COC(=O)[C@@H](O)[C@H](N)Cc1ccccc1,IC50,[4],Not Active
CC(C)C[C@H](/N=C(\S)[C@H](O)[C@H](N)Cc1ccccc1)C(=O)O,IC50,[1],> 100 µM
COC(=O)[C@H](O)[C@H](N)Cc1ccccc1,IC50,[4],Not Active
N[C@H](Cc1ccccc1)[C@H](O)C(=O)O,IC50,[4],Not Active
B1,Vmax (nM min-1 mg-1),[5],30
same,Vmax (nM min-1 mg-1),[6],135
same,Vmax (nM min-1 mg-1),[7],530
same,Vmax (nM min-1 mg-1),[8],0
same,Km,[9],100 µM
same,Km,[10],200 µM
same,Km,[11],500 µM
